Measured values gathered from unrelated publications.
Target: High affinity nerve growth factor receptor (NTRK1, Homo sapiens, UniProt P04629)

| SMILES | read-out | action | method | tested at | measurement | value |
| --- | --- | --- | --- | --- | --- | --- |
| C[C@H]1CC[C@H](n2c3cnccc3c3cnc(Nc4ccc5c(n4)CCN(C(=O)CO)C5)nc32)CC1 | cell-free assay |  | competition with immobilised ligand | 1 µM | remaining binding | 18% |
| C1=C/COCc2cc(ccc2OCCN2CCCC2)Nc2nccc(n2)-c2cccc(c2)COC/1 | binding |  |  | 0.1 µM | remaining binding | 10% |
| COc1ccc2[nH]c3c4[nH]c5ccc(OC)cc5c4c4c(c3c2c1)C(=O)NC4=O | binding |  | competition with immobilised ligand | 1 µM | remaining binding | 40% |
| CCCCC(=O)Nc1ccc(-c2ccc3ncn(CCC)c(=O)c3c2)cn1 | binding |  | competition with immobilised ligand | 0.5 µM | remaining binding | 99% |
| CO[C@@H]1[C@H](N(C)C(=O)c2ccccc2)C[C@H]2O[C@]1(C)n1c3ccccc3c3c4c(c5c6ccccc6n2c5c31)C(=O)NC4 | enzyme activity | inhibitor |  | 1 µM | inhibition | 98% |
| COc1ccc2oc(-c3ccc4nc(N)oc4c3)c/c(=N\c3ccccc3NC(=O)CCN)c2c1 | binding |  |  | 1 µM | remaining binding | 88% |
| C=CC(=O)N1CCC([C@@H]2CCNc3c(C(N)=O)c(-c4ccc(Oc5ccccc5)cc4)nn32)CC1 | cell-free assay |  |  | 1 µM | inhibition | 47% |
| N#Cc1ccc(NC(=O)Nc2ccccc2)cc1 | cell-free assay |  | competition with immobilised ligand | 25 µM | remaining binding | 55% |
| CN(C)C(=O)c1cc2cnc(Nc3ccc(-c4ccc5c(=O)cc(N6CCOCC6)oc5c4)cc3)nc2n1C1CCCC1 | binding |  | competition with immobilised ligand | 1 µM | remaining binding | 3.7% |
